Test results: ChEMBL document CHEMBL4138109, “Synthesis and structure-activity relationships of novel fused ring analogues of Q203 as antitubercular agents” (Eur J Med Chem, 2017)
Converted amounts (≈) assume the structure as drawn.

Legend:
[1] = Half life in rat liver microsomes; assay type: ADME, microsome
[2] = Half life in human liver microsomes; assay type: ADME, microsome
[3] = tested on: Mycobacterium tuberculosis; assay: Antimycobacterial activity against GFP expressing Mycobacterium tuberculosis H37Rv assessed as reduction in bacterial replication in culture broth medium; assay type: functional
Summary of the method: (§1)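 H37Rv expressing GFP, grown either in liquid broth (extracellular) or inside macrophages (intracellular). The value is MIC80, the lowest concentration that inhibits growth by 80%, averaged from two independent measurements.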

[4] = tested on: Mycobacterium tuberculosis; assay: Antimycobacterial activity against GFP expressing Mycobacterium tuberculosis H37Rv infected in mouse RAW264.7 cells assessed as reduction in bacterial replication after 5 days by confocal microscopic method; assay type: functional; conditions: 120 h; summary of the method: as §1
[5] = Oral bioavailability in mouse at 10 mg/kg; assay type: ADME, organism-based; conditions: in vivo
Summary of the method: (§2)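 Mice received a single intravenous dose of 2 mg/kg or an oral dose of 10 mg/kg. Drug concentrations were measured in plasma, with sampling that extended to 24 h, and the pharmacokinetic parameters were derived from the plasma concentration–time profiles.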

[6] = AUC (0 to infinity) in mouse at 10 mg/kg, po; assay type: ADME, organism-based; design: dose 10 mg/kg, route oral, time infinity; conditions: in vivo; summary of the method: as §2
[7] = Volume of distribution at steady state in mouse at 2 mg/kg, iv; assay type: ADME, organism-based; conditions: in vivo, read-out: Vdss; summary of the method: as §2
[8] = Cmax in mouse at 10 mg/kg, po; assay type: ADME, organism-based; design: dose 10 mg/kg, route oral; conditions: in vivo; summary of the method: as §2
[9] = Tmax in mouse at 10 mg/kg, po; assay type: ADME, organism-based; conditions: in vivo; summary of the method: as §2
[10] = Clearance in mouse at 2 mg/kg, iv; assay type: ADME, organism-based; conditions: in vivo; summary of the method: as §2
[11] = Half life in mouse at 2 mg/kg, iv; assay type: ADME, organism-based; conditions: in vivo; summary of the method: as §2
[12] = Half life in mouse at 10 mg/kg, po; assay type: ADME, organism-based; conditions: in vivo; summary of the method: as §2

| Compound | half-life [1] | half-life [2] | MIC80 [3] | MIC80 [4] | bioavailability [5] | AUC(0-inf) [6] | Vd [7] | Cmax [8] | Tmax [9] | clearance [10] | half-life [11] | half-life [12] |
| --- | --- | --- | --- | --- | --- | --- | --- | --- | --- | --- | --- | --- |
| CCc1nc2ccc(Cl)cn2c1C(=O)NCc1ccc2oc(-c3ccc(F)cc3)nc2c1 | 54.3 min | 25.6 min | 0.009 µM (≈ 0.00404 µg/mL) | 0.003 µM (≈ 0.00135 µg/mL) | – | – | – | – | – | – | – | – |
| CCc1nc2cc(Cl)ccn2c1C(=O)NCc1ccc2ccccc2c1 | 6.3 min | 23.7 min | 0.12 µM (≈ 0.0437 µg/mL) | 1 µM (≈ 0.364 µg/mL) | – | – | – | – | – | – | – | – |
| CCc1nc2cc(Cl)ccn2c1C(=O)NCc1ccc2oc(C3CCCCC3)nc2c1 | 9.5 min | 10.2 min | 0.082 µM (≈ 0.0358 µg/mL) | 0.082 µM (≈ 0.0358 µg/mL) | – | – | – | – | – | – | – | – |
| CCc1nc2ccc(Cl)cn2c1C(=O)NCc1ccc2oc(-c3ccc(OC(F)(F)F)cc3)nc2c1 | > 120 min | > 120 min | 0.027 µM (≈ 0.0139 µg/mL) | 0.009 µM (≈ 0.00463 µg/mL) | – | – | – | – | – | – | – | – |
| CCc1nc2cc(Cl)ccn2c1C(=O)NCc1ccc2oc(CN3CCOCC3)nc2c1 | 18.9 min | 23.2 min | 13.7 µM (≈ 6.22 µg/mL) | 6.67 µM (≈ 3.03 µg/mL) | – | – | – | – | – | – | – | – |
| CCc1nc2ccc(Cl)cn2c1C(=O)NCc1ccc2oc(C)nc2c1 | 5.8 min | 32.2 min | 0.2 µM (≈ 0.0738 µg/mL) | 0.082 µM (≈ 0.0302 µg/mL) | – | – | – | – | – | – | – | – |
| CCc1nc2cc(Cl)ccn2c1C(=O)NCc1ccc2oc(-c3ccc(F)cc3)nc2c1 | > 120 min | 103 min | 0.082 µM (≈ 0.0368 µg/mL) | 0.74 µM (≈ 0.332 µg/mL) | – | – | – | – | – | – | – | – |
| CCc1nc2ccc(Cl)cn2c1C(=O)NCc1ccc2c(c1)OCO2 | 2.1 min | 7.4 min | 0.082 µM (≈ 0.0293 µg/mL) | 0.009 µM (≈ 0.00322 µg/mL) | – | – | – | – | – | – | – | – |
| CCc1nc2ccc(Cl)cn2c1C(=O)NCc1ccc2ccccc2c1 | 3.1 min | 6.9 min | 0.031 µM (≈ 0.0113 µg/mL) | 0.062 µM (≈ 0.0226 µg/mL) | – | – | – | – | – | – | – | – |
| CCc1nc2cc(Cl)ccn2c1C(=O)NCc1ccc2oc(-c3ccc(OC(F)(F)F)cc3)nc2c1 | > 120 min | > 120 min | 0.009 µM (≈ 0.00463 µg/mL) | < 0.001 µM | 40.1% | 116 µg·h/mL | 1.2 L/kg | 5560 ng/mL | 60 min | 0.6 mL/min/kg | 1080 min | 36.3 h |
| CCc1nc2ccc(Cl)cn2c1C(=O)NCc1ccc2oc(C3CCCCC3)nc2c1 | 5.2 min | 17 min | 0.082 µM (≈ 0.0358 µg/mL) | 0.082 µM (≈ 0.0358 µg/mL) | – | – | – | – | – | – | – | – |
| CCc1nc2ccc(Cl)cn2c1C(=O)NCc1ccc2oc(CN3CCOCC3)nc2c1 | 14.1 min | 17 min | 2.67 µM (≈ 1.21 µg/mL) | 2.22 µM (≈ 1.01 µg/mL) | – | – | – | – | – | – | – | – |
| CCc1nc2cc(Cl)ccn2c1C(=O)NCc1ccc2oc(C)nc2c1 | 10.3 min | > 120 min | 1.53 µM (≈ 0.564 µg/mL) | 0.74 µM (≈ 0.273 µg/mL) | – | – | – | – | – | – | – | – |
| NNC(=O)c1ccncc1 [ISONIAZID] | – | – | 0.49 µM (≈ 0.0672 µg/mL) | 0.2 µM (≈ 0.0274 µg/mL) | – | – | – | – | – | – | – | – |
| CCc1nc2ccc(Cl)cn2c1C(=O)NCc1ccc(N2CCC(c3ccc(OC(F)(F)F)cc3)CC2)cc1 [TELACEBEC] | – | – | 0.004 µM (≈ 0.00223 µg/mL) | 0.001 µM (≈ 0.000557 µg/mL) | – | – | – | – | – | – | – | – |
